Experimental findings from article PMC7597899 (Chemical Science, 2020) are described below.

Structures are written as SMILES.

The series can be described thus: Acidity. Format: physicochemical. The conditions noted are these: aqueous 0.15 M KCl, with or without methanol cosolvent. Put shortly:
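Potentiometric titrations in 0.15 M KCl, titrated with 0.5 M HCl and KOH over pH 2.0–12.0. Samples were ≤0.5 mg and run in triplicate. Standard deviation came from fitting all three replicates. For water-insoluble compounds, methanol was added and the apparent psKa was extrapolated to aqueous pKa by the Yasuda–Shedlovsky procedure.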
By pKa is commonly meant the pH at which an ionisable group is half protonated. The compound `CONC(=O)c1n[nH]c2ccccc12` [Compound 1a, O-methyl indazole-3-hydroxamic acid] displayed a pKa of 8.43. `CONC(=O)c1nc2ccccc2[nH]1` [Compound 2a, O-methyl benzimidazole-2-hydroxamic acid] returned a pKa of 7.21. As for `CONC(=O)c1nsc2ccccc12` [Compound 3a, O-Methyl 1,2-benzisothiazole-3-hydroxamic acid], the figure is 7.44; as for `CONC(=O)c1nc2ccccc2s1` [Compound 4a, O-methyl benzothiazole-2-hydroxamic acid], 6.34.
